Experimental data of several laboratories.
Lines come from different studies, so protocols differ.
SCN1A: Sodium channel protein type 1 subunit alpha (SCN1A, Homo sapiens, UniProt P35498)

SMILES	target	test	system	setting	measurement	result
CCCN1C[C@H](CSC)C[C@@H]2c3cccc4[nH]cc(c34)C[C@H]21	SCN1A	ion current, inhibitor, patch clamp		30 µM	inhibition	89.1%
CNC[C@H](O)c1cccc(O)c1	Alpha-1A adrenergic receptor (ADRA1A, Homo sapiens, UniProt P35348)	calcium signal, agonist	COS-7		Emax	~80%
CNc1ncc2c(/C=C/C(=O)N3CCC(OC)CC3)nn(Cc3cccc(C(F)(F)F)c3)c2n1	Receptor-interacting serine/threonine-protein kinase 2 (RIPK2, Homo sapiens, UniProt O43353)	enzyme activity, inhibitor, radiometric		1 µM	remaining activity	87%
CC(=O)c1c(C)c2cnc(Nc3ccc(N4CCNCC4)cn3)nc2n(C2CCCC2)c1=O	Cyclin-dependent kinase 5, with p35 (CDK5, Homo sapiens, UniProt Q00535)	enzyme activity, inhibitor, ADP detection		1 µM	activity vs control	103%
Cc1cc([C@@H](C)Nc2ccccc2C(=O)O)c2nc(N3CCC(F)(F)CC3)c(C#N)c(=O)n2c1	High affinity nerve growth factor receptor (NTRK1, Homo sapiens, UniProt P04629)	binding, competition with immobilised ligand		10 µM	remaining binding	97%
COc1cc(-c2cncc3c2CN(C)Cc2cc(N4CCNCC4)ccc2-3)cc(OC)c1OC	Cyclin-dependent kinase 5, with p25 (CDK5, Homo sapiens, UniProt Q00535)	enzyme activity, inhibitor		1 µM	remaining activity	109%
O=C1NC(=O)C(c2ccccc2)(c2ccccc2)N1	SCN1A	ion current, inhibitor, patch clamp		3 µM	inhibition	0.654%
C=CC(=O)N1CCC(COCC(=O)N2CCN(c3nc(-c4cnc(N)nc4C(F)F)nc(N4CCOC[C@@H]4C)n3)CC2)CC1	Mitotic checkpoint serine/threonine-protein kinase BUB1 (BUB1, Homo sapiens, UniProt O43683)	binding, competition with immobilised ligand		1 µM	remaining binding	93%
Cc1nnc(SCC2=C(C(=O)O)N3C(=O)[C@@H](NC(=O)Cn4cnnn4)[C@H]3SC2)s1	SCN1A	ion current, inhibitor, patch clamp		10 µM	inhibition	4.84%
C[C@H]1O[C@H](O[C@H]2[C@H](O)[C@@H](O)[C@@H](O[C@H]3[C@H](O)[C@@H](O)C(O)O[C@@H]3CO)O[C@@H]2CO)[C@H](O)[C@@H](O)[C@@H]1N[C@H]1C=C(CO)[C@@H](O)[C@H](O)[C@H]1O (stereo partly shown)	Alpha-glucosidase MAL12 (MAL12, Saccharomyces cerevisiae S288c, UniProt P53341)	enzyme activity, inhibitor, absorbance		2000 µg/mL	inhibition	91.2%
